ChEMBL document CHEMBL4513216, “Probing the Open Global Health Chemical Diversity Library for Multistage-Active Starting Points for Next-Generation Antimalarials” (ACS Infect Dis, 2020)

Test: Toxicity liver stage against HepG2, at 10uM
Format: cell-based
Parameters: test concentration 10 uM, cell line HepG2-A16-CD81EGFP
Settings: human, HepG2-A16-CD81EGFP cells; read-out: INHIBITION
In short: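 Uninfected HepG2-A16-CD81EGFP cells, 3 × 10^3 per well, 1536-well, plated on prespotted compound at 10 μM final, parasite-free screening media added to match infected plates; puromycin 10 μM positive, DMSO 0.5% negative; run in parallel with 48 h PbLuc assay at 37 °C, 5% CO2; viability by CellTiter-Glo luminescence, normalized to controls.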

Going from `Cc1cccc(-c2noc([C@@H]3C[C@@H](O)CN3C)n2)c1` to `O=S1(=O)CCC(c2nc(-c3cccc(Br)c3)no2)C1` (centres undefined), the cytotoxicity at 10 µM rises from -3.54% to 7.51%.

First: Cn1cnc2cc(NC(=O)c3n[nH]c4c3CCC4)ccc21
Second: Cc1cccc2nc(-c3nc4c([nH]3)CCCNC4=O)cn12
The cytotoxicity at 10 µM of the first is lower: -0.806% for the first, 3.67% for the second.

First: O=C(c1nnn(-c2ccc(F)cc2)n1)N(CCO)Cc1ccccc1
Second: NC(=O)CS(=O)(=O)Cc1ccc(OCc2ccc(F)cc2)cc1
The cytotoxicity at 10 µM of the first is lower: 1.56% for the first, 4.93% for the second.

Going from `Cc1c[nH]nc1C1CCN(C(=O)CC2CCCC2)C1` (centres undefined) to `O=C(CCc1nc(Cl)n[nH]1)N1CCC2(CCCN(CC3CCC3)C2=O)C1` (centres undefined), the cytotoxicity at 10 µM falls from -4.15% to -5.3%.

Going from `COc1cccc(C(=O)Nc2ccc(OCCC(N)=O)cc2)c1OC` to `COc1cc(NC(=O)c2cccc(N(C)C)c2)cc(OC)c1`, the cytotoxicity at 10 µM falls from 4.19% to 0.03%.

Compared with `CN(CC(=O)Nc1ccccc1)C(=O)CN(C)c1ccc(Cl)cn1`, `Cc1ccc(NC(=O)NCCCn2nc3ccccn3c2=O)cc1` is lower in cytotoxicity at 10 µM: -1.83% for the first, -19.1% for the second.

Going from `Cc1ccc(F)c(CNc2ccn(CCC(N)=O)n2)c1` to `CC(=O)Nc1cc(C(=O)Nc2cc(CC(C)(C)C)nn2C)ccc1F`, the cytotoxicity at 10 µM rises from -4.75% to 0.388%.

Going from `Cc1ncc2c(n1)CCN(Cc1nc(Cc3ccccc3)no1)C2` to `NC1CCCc2nc(-c3ccccc3)ncc21` (centres undefined), the cytotoxicity at 10 µM rises from 0.414% to 4.93%.

Going from `COc1ccc(C)cc1CN1CCN(Cc2nccn2C)CC1` to `O=C(COCc1ccccc1Cl)N1CCN(c2ncccn2)CC1`, the cytotoxicity at 10 µM rises from 5.5% to 6.43%.

First: COC(=O)c1cc(NC2CCN(CC(F)(F)F)C2=O)ccc1C (centres undefined)
Second: COc1ccccc1C1CCN(C(=O)CN2C(=O)OC(C)(C)C2=O)CC1
The cytotoxicity at 10 µM of the first is lower: -0.812% for the first, 8.12% for the second.

Compared with `Cc1ocnc1C(=O)Nc1ccc(-c2nnc(N(C)C)o2)cc1`, `COc1c(-c2ccc(O)cc2)oc2cc(O)cc(O)c2c1=O` [ISOKAEMPFERIDE] is higher in cytotoxicity at 10 µM: 5.49% for the first, 7.8% for the second.

Compared with `COc1cc(Cl)ccc1C(=O)NCC(=O)Nc1nccs1`, `COc1ccc(C(C)Nc2ncc(C(N)=O)cc2Cl)cc1F` (centres undefined) is lower in cytotoxicity at 10 µM: 6.62% for the first, 5.37% for the second.

Compared with `CCN(Cc1ccco1)C(C)c1nc(C(C)C)no1` (centres undefined), `O=C(c1csc(-c2ccco2)n1)N1CCOc2ncccc21` is lower in cytotoxicity at 10 µM: 15.6% for the first, 10.2% for the second.

Compared with `CCOc1ccccc1C(=O)N(C)C(C)c1ccc(S(C)(=O)=O)cc1` (centres undefined), `CC(Oc1ccc(S(C)(=O)=O)cc1)C(=O)NC(N)=O` (centres undefined) is lower in cytotoxicity at 10 µM: 12.9% for the first, -5.69% for the second.

First: COC1CCN(C(=O)c2csc(-c3ccccc3F)n2)CC1
Second: O=C(c1cn(-c2cccc(Cl)c2F)nn1)N1CCCSCC1
The cytotoxicity at 10 µM of the first is lower: -5.6% for the first, 3.98% for the second.

First: N#Cc1ccc(N2CCCC2Cn2cccn2)nc1 (centres undefined)
Second: O=C(COc1ccc(Cl)cc1)N1CCN(c2cnccn2)CC1
The cytotoxicity at 10 µM of the first is higher: 6.55% for the first, -20.4% for the second.

First: CCNC(=O)NC(C)(C)C(=O)NCc1cccc(N2CC=CC2)c1
Second: Cc1cc(NC(=O)NCCc2ccc(S(N)(=O)=O)cc2)n(C)n1
The cytotoxicity at 10 µM of the first is higher: 7.35% for the first, -3.39% for the second.

Compared with `CNC(=O)CN(C)Cc1ccc(F)cc1Cl`, `Cc1c(C(=O)NCCC(=O)N2CCOCC2)sc2ccc(F)cc12` is higher in cytotoxicity at 10 µM: -2.9% for the first, 4.5% for the second.

Going from `CC(C)(C)c1noc(CCCC(=O)N2CCCC(c3ccn[nH]3)C2)n1` (centres undefined) to `Cc1cccc(C2CCCN(C(=O)CN3CCOC3=O)C2)c1` (centres undefined), the cytotoxicity at 10 µM rises from -14.2% to -2.82%.

Going from `Cc1n[nH]c(C2CN(Cc3ncc(C(C)C)o3)CCO2)n1` (centres undefined) to `Cc1ncc(CO)c(CN2CCCC2c2nc3c(C)cccc3[nH]2)c1O` (centres undefined), the cytotoxicity at 10 µM rises from -6.32% to 0.414%.

First: CC(C)Nc1ccnc(-c2ccnc3c2ccn3C)n1
Second: COCCc1noc(-c2ccc(-c3cc[nH]n3)nc2)n1
The cytotoxicity at 10 µM of the first is lower: -5.2% for the first, -2.79% for the second.

Compared with `c1csc(-c2noc(COCC3CCCO3)n2)c1` (centres undefined), `CC(C)n1cnnc1CN(C)Cc1cnc(-c2cccs2)nc1` is higher in cytotoxicity at 10 µM: -1.62% for the first, 8.55% for the second.

First: CC(C)Cc1cn(C2CCN(C(C)CC3CC3)CC2)nn1 (centres undefined)
Second: COC(C)(C)CC(C)NCc1nncn1C1CCCCC1 (centres undefined)
The cytotoxicity at 10 µM of the first is lower: -2.9% for the first, -2.87% for the second.

Going from `O=C1CCCCN1CC(=O)N1CCCC(c2ccccc2)C1` (centres undefined) to `O=C(CN1C(=O)CCNC1=O)N1CCOC(c2ccc(F)cc2)C1` (centres undefined), the cytotoxicity at 10 µM rises from -1.05% to 5.11%.

Going from `Cc1ccc(CCNc2ncnc3sc4c(c23)CCNC4)o1` to `O=c1c2cccc(F)c2ncn1CCN1CCOCC1`, the cytotoxicity at 10 µM falls from 3.94% to 2.53%.

Compared with `O=C1CC2(CCCC2)CN1CCOc1ccc(F)cc1`, `Cc1cc(C(=O)N2CCCC3(C=Cc4ccccc4O3)CC2)cc(=O)[nH]1` (centres undefined) is higher in cytotoxicity at 10 µM: 1.05% for the first, 8.06% for the second.

First: CCNC(=O)[C@@H]1C[C@H](N)CN1c1cc(C(F)(F)F)nc(N(C)C)n1
Second: O=C(NC1CC1)C1CNCCN1C(=O)CCc1ccc2c(c1)OCO2 (centres undefined)
The cytotoxicity at 10 µM of the first is lower: -14.1% for the first, -0.766% for the second.

First: Cc1cc(-c2nc(-c3ccccn3)nn2C2CCN(C)CC2)nc(C)n1
Second: O=C(CCC(=O)N1CCC(Cc2ccc(CO)cc2)C1)c1ccccc1 (centres undefined)
The cytotoxicity at 10 µM of the first is lower: -3.14% for the first, 0.727% for the second.

Going from `COCCN(Cc1sccc1C)C(=O)C1CCCN(C(N)=O)C1` (centres undefined) to `O=C(NCCCc1ccco1)c1ccc(N2CCOCC2)cc1`, the cytotoxicity at 10 µM falls from -4.7% to -5.54%.

`CCCNC(=O)C(C)Nc1ccc(OCC)cc1` (centres undefined) [PROPETAMIDE] gave a cytotoxicity at 10 µM of 8.84%.
